Results on one molecule are retold here after ChEMBL document CHEMBL4665634, “Inhibiting Aβ toxicity in Alzheimer's disease by a pyridine amine derivative” (Eur J Med Chem, 2019).

Data set [1] can be described thus: Inhibition of Zn2+ induced amyloid beta (1 to 42) aggregation assessed as reduction in fibril formation incubated for 24 hrs in presence of Zn2+ by Thioflavin T based fluorometric assay. In a few lines: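 Aβ42 (20 µM) mixed with compound (0.1–100 µM), with or without Zn2+ (20 µM), in Tris-HCl pH 7.4, incubated at 37 °C for 24 h. ThT (5 µM) added, fluorescence read at ex 450/em 485 nm.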

Data set [2] relates to Mus musculus. Nature of the data set: Cognitive enhancing effect in APP/PS1 double mutant-transgenic C57BL/6 mouse model assessed as effect on escape latency time at 1 mg/kg, iv measured on day 5 by Morris water maze test (reference value: 50.08 +/- 17.95 sec). In kind it is functional. The following applies: time 5 day.
Data set [3] deals with Caenorhabditis elegans. Briefly: Reduction in Amyloid-beta deposits in transgenic Caenorhabditis elegans CL4176 using anti-Abeta 6E10/rhodamine-phalloidin at 50 to 100 uM after 48 hrs by immunostaining. The following applies: dose microM 50-100, time 48.0 hrs. In kind it is functional. Put shortly: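 CL4176 L3 worms kept on compound plates (50, 100 µM) at 25 °C for 2 days. Fixed in 4% paraformaldehyde and permeabilized with 1% Triton X-100. Stained with 6E10 plus Alexa Fluor 488 secondary and rhodamine-phalloidin (1:4000). Confocal imaging at ex 488/em 500–530 nm and ex 543/em 565–605 nm.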

Data set [4] deals with T1, Amyloid-beta precursor protein (Homo sapiens, UniProt P05067). Nature of the data set: Inhibition of self-induced amyloid beta (1 to 42) (unknown origin) aggregation assessed as decrease in negative band ellipticity and shift around 230 nm resulting in modulation of amyloid beta (1 to 42) conformation at 80 uM incubated for 24 hrs by circular dichroism spectroscopy. In a few lines: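 CD spectra taken on Aβ42 (40 µM). Metal ion (ZnCl2 or CuCl2, 40 µM) was preincubated 5 min at room temperature where present, then compound (80 µM) was added and incubated at 37 °C for 24 h. Spectra recorded 190–270 nm in a 1.0 cm quartz cell, bandwidth 0.1 nm, response time 10 s.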
T1 sequence (P05067 whole entry): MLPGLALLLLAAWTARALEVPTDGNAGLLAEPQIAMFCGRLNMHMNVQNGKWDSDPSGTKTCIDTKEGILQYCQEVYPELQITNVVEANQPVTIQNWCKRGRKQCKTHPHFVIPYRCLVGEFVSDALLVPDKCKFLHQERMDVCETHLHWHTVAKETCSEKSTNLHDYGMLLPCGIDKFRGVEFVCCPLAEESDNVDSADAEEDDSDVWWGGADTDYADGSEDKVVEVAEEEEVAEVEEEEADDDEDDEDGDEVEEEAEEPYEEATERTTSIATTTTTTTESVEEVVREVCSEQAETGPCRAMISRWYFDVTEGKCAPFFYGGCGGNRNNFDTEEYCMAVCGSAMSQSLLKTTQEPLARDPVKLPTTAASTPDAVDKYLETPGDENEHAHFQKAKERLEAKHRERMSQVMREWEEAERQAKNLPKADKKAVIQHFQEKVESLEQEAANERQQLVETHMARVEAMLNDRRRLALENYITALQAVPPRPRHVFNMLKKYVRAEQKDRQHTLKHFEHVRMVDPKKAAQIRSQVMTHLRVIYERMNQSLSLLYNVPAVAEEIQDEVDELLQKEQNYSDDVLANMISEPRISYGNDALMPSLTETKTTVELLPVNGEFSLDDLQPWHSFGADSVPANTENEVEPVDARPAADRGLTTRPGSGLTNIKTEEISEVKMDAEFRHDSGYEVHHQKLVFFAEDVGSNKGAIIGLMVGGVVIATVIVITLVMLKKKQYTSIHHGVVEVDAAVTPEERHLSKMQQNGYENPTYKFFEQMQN
On the technique in general: Circular dichroism is the unequal absorption of left and right circularly polarised light.

The subject of data set [5] is Caenorhabditis elegans. Nature of the data set: Inhibition of AChE in Caenorhabditis elegans CL4176 assessed as enzyme activity at 25 uM after 48 hrs by DTNB reagent based colorimetric analysis (reference value: 272.49 +/- 14.6 units/L). Put shortly:
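Transgenic CL4176 worms kept on NGM plates with compound (0, 25, 50, 100 µM) at 25 °C for 48 h. Lysates made by sonication in 0.1 M phosphate buffer pH 7.4 and centrifuged at 13000 rpm for 5 min. AChE activity in the supernatant was measured with a kit, read as absorbance at 412 nm, given in Units/L normalized to protein concentration, mean ± S.D.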

Data set [6] addresses T1, Amyloid-beta precursor protein. Briefly: Inhibition of amyloid beta (1 to 42)-induced paralysis in transgenic Caenorhabditis elegans CL4176 L3 expressing human amyloid beta (1 to 42) assessed as roller movement of worms by microscopic analysis.
A short description of data set [7]: Inhibition of Cu2+ induced amyloid beta (1 to 40) aggregation assessed as reduction in fluorescence intensity at 20 uM preincubated for 5 mins in presence of CuCl2 followed by compound addition addition and incubated for 24 hrs by Thioflavin T based fluorometric assay. Put shortly: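 Aβ40 (20 µM) preincubated with CuCl2 or ZnCl2 (20 µM) for 5 min at room temperature. Compound (20 µM) added, incubated 37 °C for 24 h. ThT (5 µM) added, fluorescence read at ex 450/em 485 nm. Mean ± S.D. of at least three independent experiments.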

In data set [8] the test system is Caenorhabditis elegans. Briefly: Protection against oligomycin-induced mitochondrial stress in Caenorhabditis elegans CL4176 assessed as effect oxygen consumption rate at 100 uM after 48 hrs by seahorse XFe24 analyser based assay.
The nature of data set [9]: Inhibition of Cu2+ induced amyloid beta (1 to 40) aggregation assessed as appearance of granule like species at 0.1 to 100 uM incubated for 24 hrs uranyl acetate staining-based by TEM analysis. To be noted: dose microM 0.1-100, time 24.0 hrs.
Data set [10] has as its target T1, Amyloid-beta precursor protein. Briefly: Inhibition of amyloid beta (1 to 42)-induced paralysis in transgenic Caenorhabditis elegans GMC101 L3 expressing human amyloid beta (1 to 42) assessed as reduction in fluorescence intensity at 100 uM incubated for 2 days by fluorescence based confocal microscopic analysis relative to control. The following applies: time 2.0 day. Put shortly: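 GMC101 L3 worms kept on compound plates (50, 100 µM) at 25 °C for 2 days, mounted on 2% agarose pads. GFP imaged by confocal microscopy at ex 488/em 500–530 nm and intensity quantified. Two experiments, 15 worms per group.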

In data set [11] the test system is Mus musculus. Briefly: Cognitive enhancing effect in APP/PS1 double mutant-transgenic C57BL/6 mouse model assessed as time spent on target quadrant at 1 mg/kg, iv measured on day 6 by Morris water maze test (reference value: 11.77 +/- 5.28 sec). It is filed as functional. To be noted: time 6 day.
For data set [12], the system named is Caenorhabditis elegans. Nature of the data set: Antioxidant activity in Caenorhabditis elegans CL4176 assessed as effect on juglone-induced ROS level by measuring relative fluorescence intensity at 50 uM and 15 to 25 degreeC after 48 hrs by H2DCF-DA probe based fluorescence assay ( Rvb = 74.23 %). It is filed as functional.
In data set [13] the test system is Caenorhabditis elegans. Nature of the data set: Effect on sod-3 mRNA expression in Caenorhabditis elegans CL4176 at 50 uM by qRT-PCR analysis. It is filed as functional. In a few lines: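 CL4176 qRT-PCR of skn-1 or sod-3. RNA extracted with Trizol, EvaGreen qRT-PCR run for 40 cycles (95 °C 5 s, 60 °C 5 s). Normalized to ama-1 by the 2^−ΔΔCt method. Three independent RNA/cDNA preparations, run in triplicate.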
A general note: Real-time PCR tracks product formation cycle by cycle.

The nature of data set [14]: Inhibition of Zn2+ induced amyloid beta (1 to 40) aggregation assessed as appearance of granule like species at 0.1 to 100 uM incubated for 24 hrs uranyl acetate staining-based by TEM analysis. To be noted: dose microM 0.1-100, time 24.0 hrs.
In data set [15] the test system is Caenorhabditis elegans. Nature of the data set: Antioxidant activity in Caenorhabditis elegans CL4176 assessed as effect on ROS production at 100 uM and 15 to 25 degreeC after 48 hrs by H2DCF-DA probe based fluorescence assay ( Rvb = 33.68 %). It is filed as functional.
In data set [16] the test system is Mus musculus. Briefly: Cognitive enhancing effect in APP/PS1 double mutant-transgenic C57BL/6 mouse model assessed as increase in number of hidden escape platform crossings at 1 mg/kg, iv. It is filed as functional, organism-based.
Data set [17] has as its target T1, Amyloid-beta precursor protein. Briefly: Inhibition of amyloid beta (1 to 42)-induced paralysis in transgenic Caenorhabditis elegans GMC101 expressing human amyloid beta (1 to 42) assessed as paralyzed worms at 100 uM measured after 92 hrs by microscopic analysis relative to control. Also on record: scale not given: the % may be the effect or the level left.
Data set [18] deals with Caenorhabditis elegans. Briefly: Reduction in less than 55 kDa amyloid beta species expression in Caenorhabditis elegans CL4176 at 50 uM after 48 hrs by Western blot analysis. In kind it is functional. In a few lines: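 CL4176 raised on plates with compound (50 µM) at 15 °C to L3, then kept at 25 °C for 2 days. Worms sonicated in 0.1 M phosphate buffer, 16 µg protein run on 12% SDS-PAGE and blotted to PVDF. Probed with 6E10 (1:1000) and HRP anti-mouse secondary, with β-actin as the loading control.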

Data set [19] is described as follows: Solubility of the compound in water. In kind it is physicochemical.

Activity calls are given as the source filed them. The rule behind the calls is not given here.

Take `Oc1cc(CN(Cc2ccccn2)Cc2ccccn2)cc(C[P+](c2ccccc2)(c2ccccc2)c2ccccc2)c1.[Br-]`: the IC50 in data set [1] was 27.4 µM. Moreover, the inhibition entry was “Dose-dependent effect” in data set [1] and 20% in [10]. Further, the Time in the data set with Mus musculus [2] amounted to 34.25 s; in the data set on Mus musculus [11] it was 17.2 s. The result (with Caenorhabditis elegans [3]; in data set [6]; in the data set on Caenorhabditis elegans [8]; in the data set with Mus musculus [16]; in the data set with Caenorhabditis elegans [18]) was Active. Also, the inhibition entry in [4], in data set [7], in [9] and in [14] was “Active” each time. Besides, the Activity stood at 248 U/L in the data set with Caenorhabditis elegans [5], 48.97% with Caenorhabditis elegans [12], 21.72% in the data set with Caenorhabditis elegans [15] and 66% in [17]. In addition, the outcome in the data set on Caenorhabditis elegans [13] was inactive. The solubility result in data set [19] is “Insoluble”.

The IC50 is the concentration at which inhibition is half-maximal. One may read the inhibition as the change of the read-out against control, counted positive when it falls.
